APP 5'UTR act: activates APP 5'UTR luciferase reporter | SH-SY5Y APP 5'UTR luciferase reporter, luminescence; zero percent = DMSO vehicle wells | activation, % at 2 µM | 190,000 compounds, 1% hits;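 active means activation above a set limit, based on mean plus 3 SD of controls, cut at about 140% in these data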
STAT1 inh: STAT1 signaling inhibition; 200,000 compounds, 0.35% hits; NIH 3T3 STAT1-luciferase reporter, IFN-gamma, luminescence; inhibition, % at 5.5 µM; AID 920;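 active means inhibition above a set limit, the mean inhibition across all tested compounds plus 3 SD, cut at about 34% in these data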;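 further: 0% = IFN-gamma with DMSO and 100% = IFN-gamma with 300 µM nifuroxazide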
STAT1 act: activators of IFN-gamma induced STAT1 signaling; NIH 3T3 STAT1-luciferase reporter, luminescence; 100% = IFN-gamma alone, no compound; activation (% of control), % at 5.5 µM; 200,000 compounds, 2.6% hits;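 active means activation above the screen-wide mean activation plus 3 SD, cut at about 130% in these data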;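 further: raw ratio to IFN-gamma control signal so 100% means no change and 0% no light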
STAT3 blocker: STAT3 signaling inhibition | U3A cells, IL-6 STAT3-luciferase reporter, luminescence; host cell line lacks STAT1 | inhibition, % at 5.5 µM | 190,000 compounds, 0.89% hits;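 active means inhibition above the mean inhibition across all screened compounds plus 3 SD, cut at about 44% in these data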;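 further: 0% = DMSO only wells and 100% = 100 µM nifuroxazide control wells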
NF-kB expr up: raises NF-kB expression in human neuronal cells | NF-kB reporter expression; active compounds read high | fold change at 12.5 µM | 190,000 compounds, 1.6% hits | AID 1239; in the data active means fold change above about 3.3
STAT3 activator: activators of IL-6 induced STAT3 signaling. 190,000 compounds, 0.91% hits. activation (% of control), % at 5.6 µM. U3A cells, IL-6 STAT3-luciferase reporter, luminescence; 100% = signal with IL-6 EC80 alone;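 active means activation above the screen-wide mean of compound activation plus 3 SD, cut at about 130% in these data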;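 further: 0% = background luminescence of wells with medium and substrate only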
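system = STAT3-luciferase reporter U3A cells | reagent = IL-6 stimulus at 33 ng/mL final | timing = 1 h compound pre-exposure, 6 h IL-6 stimulation, 37 °C | measured by = luminescence | evaluation = % activation versus median of IL-6-stimulated wells | control set = IL-6-only wells as 100% reference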
* = called active by the depositor; x = no result given. Rows were chosen to be rich in hits. Some 5.1% of all compounds tested hit in one or more screens of this group.

SMILES	APP 5'UTR act	STAT1 inh	STAT1 act	STAT3 blocker	NF-kB expr up	STAT3 activator
CC1CN(C(=O)C2(C)CC2(Br)Br)CC(C)O1 (stereo not given)	9	2	98	2	1.1	101
O=C(N/N=C/c1ccc(Cl)cc1Cl)c1n[nH]c2c1CCCC2	-10	-22	120	-5	1.1	105
Cc1ccc(NC(=O)c2c(Cl)nc3ccccn23)cc1	103	-44	139*	-18	1.2	122
CCN1/C(=C\C(=S)Nc2ccccc2)Sc2ccccc21	63	-50	144*	-4	2.2	105
O=C1CSC2=NCN(c3ccc4c(c3)OCO4)CN12	69	-8	108	-14	1.7	114
Cc1ccnc(SCC(=O)c2cc3ccccc3o2)n1	14	-11	110	14	1.4	91
O=C(COC(=O)Cn1cnc2ccccc21)Nc1cc2c(cc1Cl)C(=O)c1ccccc1C2=O	73	-37	136*	-12	1.7	113
Clc1ccc(-c2nnc(Sc3nc4ccccc4o3)c3ccccc23)cc1	11	-4	103	10	4.2*	97
O=C(CSc1nncs1)Nc1ccc2c(c1)OCO2	11	-14	111	3	1.4	105
Cc1cc(N/C=C/C(=O)c2cccs2)ccc1F	178*	-26	122	-14	7.6*	119
CCSc1ncc(/C=N/Nc2ccc(Cl)cc2)n1C	70	-66	160*	-52	5.7*	150*
Cc1coc2c1C(=O)C(=O)c1c-2ccc2c1CCCC2(C)C	-8	-20	117	x	1.3	x
CCn1nc(C)c(Br)c1Nc1ccc(Br)cc1	26	0	98	0	1.2	103
COc1cccc(OC)c1C(=O)Nc1ccc2c(c1)Cc1ccccc1-2	54	-3	102	19	1.9	93
CN1CCN(CC(=O)N2c3ccccc3C(C)(c3ccccc3)CC2(C)C)CC1 (stereo not given)	11	7	93	11	6*	93
COC(=O)c1ccc(CSc2nnc(NC(C)C)s2)o1	21	2	98	3	1	104
O=[N+]([O-])c1ccccc1N/N=C/c1c[nH]c2ccccc12	173*	-57	151*	-118	4.2*	203*
COc1ccc(NC(=O)CSc2nnc(NC(=O)c3ccc(S(=O)(=O)N4CCOCC4)cc3)s2)cc1	0	2	99	1	1.1	99
C/C(=N\Nc1ccc(F)cc1F)c1cccs1	12	-33	129*	22	1.4	86
COc1ccc(OC)c(NC(=O)Nc2cc(C(=O)O)ccc2C)c1	-4	-10	108	6	1	105
COc1ccccc1-n1cc(C(=O)NCC(=O)N2CCN(c3ccccc3)CC2)c2ccccc2c1=O	34	-38	136*	2	2.2	100
Cc1cc2oc(=O)cc(CN3CCC(C)CC3)c2cc1Cl	1	0	100	2	1.8	102
CC(NC(=O)Cc1cccc(C(F)(F)F)c1)c1ccc(F)cc1 (stereo not given)	21	4	94	-11	0.88	114
O=C(NNc1nc2cc3c(cc2s1)OCCO3)c1ccccc1	38	-34	132*	5	1.9	104
O=c1oc2cc(Cl)ccc2n1CSc1nc2ccccc2s1	0	-21	119	-20	8.6*	123
SMILES	APP 5'UTR act	STAT1 inh	STAT1 act	STAT3 blocker	NF-kB expr up	STAT3 activator
O=c1oc(-c2cccs2)nc2sc3c(c12)CCCCC3	77	1	99	1	x	106
O=C(Nc1nc2ccc(S(=O)(=O)N3CCOCC3)cc2s1)c1cccs1	6	-4	102	1	2	103
O=S(=O)(c1ccccc1)N1CCN(c2nc3ccccc3s2)CC1	14	-6	105	8	1.3	98
CC(C)(C)c1ccc(C(=O)N/N=C/c2cccc(Cl)c2)cc1	x	-23	121	7	2	93
Cc1ccc(-c2noc(-c3ccccc3F)n2)cc1	174*	-35	132*	11	6*	98
COc1cc2[nH]c(-c3ccc(C)cc3)cc(=O)c2cc1OC	12	-8	107	-11	1.1	107
COc1cc(/C=C/C(=O)c2ccccc2O)cc(OC)c1OC	-5	7	93	-7	1.5	107
CCO[C@@H]1OC(C(=O)N2CCOCC2)=C[C@H](c2ccc(C(F)(F)F)cc2)[C@H]1CCCO	-9	-1	102	x	1	x
O=C(Nc1ccc2c(c1)CCC2)c1cc2ccccc2o1	185*	-55	151*	18	11*	90
CCCn1c(C)cc(C(=O)Cn2nnc3ccccc3c2=O)c1C	159*	-28	126	14	4.7*	90
O=C(O)c1cccc(Cn2c(Cl)c(/C=N/Nc3ccccc3)sc2=O)c1	7	8	92	18	0.94	94
Cc1cccnc1NC(=S)NC(=O)c1cccs1	198*	-82	174*	-50	5*	154*
O=C(Nc1ccccc1)N1CCOCC1	11	1	99	10	0.97	93
Fc1ccc(-c2csc(N3CCC(c4ccccc4)C3)n2)cc1 (stereo not given)	43	-53	147*	-4	3.9*	107
NS(=O)(=O)c1ccc(CCNC(=O)Cc2ccccc2[N+](=O)[O-])cc1	-10	6	94	-30	0.91	133*
Cc1cc(N2C(=O)C3CC=CC(C)C3C2=O)no1 (stereo not given)	12	3	96	1	1.1	102
Cc1ccc(NC(=O)c2cc(-c3cccs3)on2)cc1	13	-33	130*	18	2.4	90
O=C(COc1ccccc1Cl)NCCC1=CCCCC1	0	2	98	-5	1.2	100
O=C(Cn1ncc(N2CCCC2)c(Cl)c1=O)c1ccc(Cl)cc1	83	-41	136*	0	1.3	110
Cc1ccc(NC(=O)COC(=O)C2CC(=O)N(Cc3ccccc3)C2)cc1S(=O)(=O)N(C)C (stereo not given)	5	0	99	1	1.2	101
O=C(CN(c1ccc(F)cc1)S(=O)(=O)c1ccccc1)NCCSC1CCCCC1	13	0	100	-12	0.72	107
COC(=O)c1ccc(OCCOc2ccc(C(=O)OC)cc2)cc1	-15	4	102	-3	0.94	103
O=C(CCNc1ccccc1)c1ccc2c(c1)OCO2	55	-52	148*	6	3.1	100
O=C(CSc1nnnn1-c1ccccc1)Nc1nc(-c2ccccc2)ns1	5	-1	101	5	1.1	98
O=c1oc(-c2ccccc2)nc2sc3c(c12)CCCC3	48	-39	136*	-12	6.1*	110

Source: PubChem BioAssay (several laboratories)
